Assay results published in ChEMBL document CHEMBL4038329, “Side-Chain Modified Ergosterol and Stigmasterol Derivatives as Liver X Receptor Agonists” (J Med Chem, 2017).
Activity calls are given as the source filed them. The calls are words filed in the database; no cut-off is given here.

How the values were obtained:
[1] = biological target: T1, Oxysterols receptor LXR-alpha (Homo sapiens, UniProt Q13133); assay: Activation of GAL4 fused human LXR alpha expressed in HEK293 cells after 24 hrs by luciferase reporter gene assay; assay type: cell-based
T1 sequence (Q13133 whole entry): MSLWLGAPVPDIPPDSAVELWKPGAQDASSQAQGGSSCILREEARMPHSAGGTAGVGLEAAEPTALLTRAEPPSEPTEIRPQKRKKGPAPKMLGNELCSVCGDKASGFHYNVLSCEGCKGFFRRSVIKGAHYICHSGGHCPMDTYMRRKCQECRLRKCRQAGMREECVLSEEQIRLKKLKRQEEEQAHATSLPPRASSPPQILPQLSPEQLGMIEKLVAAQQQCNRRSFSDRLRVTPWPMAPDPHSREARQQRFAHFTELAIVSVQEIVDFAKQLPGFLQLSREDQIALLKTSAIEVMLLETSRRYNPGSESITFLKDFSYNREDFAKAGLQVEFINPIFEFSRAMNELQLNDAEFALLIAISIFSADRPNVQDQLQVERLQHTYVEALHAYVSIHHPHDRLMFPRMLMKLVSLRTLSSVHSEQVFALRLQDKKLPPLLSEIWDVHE
Outline: (§1)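 HEK293 cells (4x10⁴/well), grown in DMEM with 10% FBS at 37 °C under 5% CO₂, transiently co-transfected with pMH100X4-TK-luc, Renilla and the Gal4-LXR-α or Gal4-LXR-β plasmid. Dosing began 6 h after transfection and lasted 24 h, at 32, 16, 8, 4, 2 and 1 μM. Dual luciferase read-out. EC50 came from dose-response curves, averaged over three to five independent experiments, ± SD.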

[2] = biological target: T2, Oxysterols receptor LXR-beta (Homo sapiens, UniProt P55055); assay: Activation of GAL4 fused human LXR beta expressed in HEK293 cells after 24 hrs by luciferase reporter gene assay; assay type: cell-based; outline: as §1
T2 sequence (P55055 whole entry): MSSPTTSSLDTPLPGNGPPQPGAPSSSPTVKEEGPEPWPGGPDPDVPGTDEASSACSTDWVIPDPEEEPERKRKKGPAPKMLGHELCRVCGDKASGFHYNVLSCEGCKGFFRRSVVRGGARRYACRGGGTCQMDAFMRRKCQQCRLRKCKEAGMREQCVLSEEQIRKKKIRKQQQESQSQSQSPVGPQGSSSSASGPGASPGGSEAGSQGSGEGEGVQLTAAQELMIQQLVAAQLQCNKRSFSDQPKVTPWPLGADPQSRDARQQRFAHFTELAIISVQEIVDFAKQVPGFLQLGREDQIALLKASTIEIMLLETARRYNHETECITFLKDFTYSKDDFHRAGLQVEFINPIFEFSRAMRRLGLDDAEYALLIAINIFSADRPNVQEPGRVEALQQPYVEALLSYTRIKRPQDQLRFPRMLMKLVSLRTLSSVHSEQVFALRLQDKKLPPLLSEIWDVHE

[3] = Agonist activity at LXR in human HepG2 cells assessed as upregulation of FASN mRNA levels at 10 uM after 6 hrs by qPCR analysis; assay type: cell-based
Outline: (§2)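 HepG2 cells treated with ligand (10 μM). Total RNA was extracted with TRIZOL; 2 µg was reverse-transcribed (1 h, 42 °C). SREBP1c, FASN and SCD1 transcripts were measured by qPCR. Mean ± SD of three biological samples; ANOVA with Dunnett's test.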

[4] = Agonist activity at LXR in human HepG2 cells assessed as upregulation of SREBP1c mRNA levels at 10 uM after 6 hrs by qPCR analysis; assay type: cell-based; outline: as §2
[5] = Agonist activity at LXR in human U937 cells assessed as upregulation of SCD1 mRNA levels at 10 uM after 6 hrs by qPCR analysis relative to control; assay type: cell-based; details: human, 6 h, 10 µM
Outline: (§3)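 U937 cells, 3x10⁶ in 10 ml RPMI with 10% FBS, differentiated with PMA 10 ng/ml for 72 h at 37 °C, then treated with ligand (10 μM) for 6 h. Total RNA was isolated with TRIZOL; 2 µg was reverse-transcribed for 1 h at 42 °C. Transcripts were measured by qPCR. Mean ± SD of three biological samples; ANOVA with Dunnett's test.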

[6] = Agonist activity at LXR in human U937 cells assessed as upregulation of SREBP1c mRNA levels at 10 uM after 6 hrs by qPCR analysis; assay type: cell-based; outline: as §3
[7] = Agonist activity at LXR in human U937 cells assessed as upregulation of FASN mRNA levels at 10 uM after 6 hrs by qPCR analysis; assay type: cell-based; outline: as §3
[8] = Agonist activity at LXR in human HepG2 cells assessed as upregulation of SCD1 mRNA levels at 10 uM after 6 hrs by qPCR analysis; assay type: cell-based; outline: as §2
Homo sapiens [9] = species on record: Homo sapiens; assay: Agonist activity at LXR in human U937 cells assessed as upregulation of ABCA1 mRNA levels at 10 uM after 6 hrs by qPCR analysis; assay type: cell-based; outline: as §3
[10] = biological target: T3, Bile acid receptor (Homo sapiens) (UniProt Q96RI1); assay: Activation of GAL4 fused human FXR expressed in HEK293 cells at 10 uM by luciferase reporter gene assay
T3 sequence (whole entry): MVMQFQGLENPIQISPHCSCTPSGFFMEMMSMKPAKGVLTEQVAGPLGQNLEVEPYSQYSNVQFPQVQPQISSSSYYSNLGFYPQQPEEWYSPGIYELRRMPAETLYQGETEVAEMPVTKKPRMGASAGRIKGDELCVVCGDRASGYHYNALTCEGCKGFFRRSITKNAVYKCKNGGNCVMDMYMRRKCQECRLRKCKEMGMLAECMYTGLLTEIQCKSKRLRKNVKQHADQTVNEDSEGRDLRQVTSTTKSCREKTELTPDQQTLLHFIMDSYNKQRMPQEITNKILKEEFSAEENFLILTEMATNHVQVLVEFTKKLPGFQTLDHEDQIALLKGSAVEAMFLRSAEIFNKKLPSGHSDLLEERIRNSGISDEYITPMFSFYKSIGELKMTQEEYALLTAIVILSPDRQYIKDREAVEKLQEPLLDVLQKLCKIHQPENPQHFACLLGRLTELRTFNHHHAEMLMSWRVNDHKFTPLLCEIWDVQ

HEK293 = assay: Activation of GAL4 fused human RXR expressed in HEK293 cells at 10 uM after 24 hrs by luciferase reporter gene assay
[11] = biological target: T4, Peroxisome proliferator-activated receptor gamma (Homo sapiens) (UniProt P37231); assay: Activation of GAL4 fused human PPARgamma expressed in HEK293 cells at 10 uM after 24 hrs by luciferase reporter gene assay
T4 sequence (whole entry): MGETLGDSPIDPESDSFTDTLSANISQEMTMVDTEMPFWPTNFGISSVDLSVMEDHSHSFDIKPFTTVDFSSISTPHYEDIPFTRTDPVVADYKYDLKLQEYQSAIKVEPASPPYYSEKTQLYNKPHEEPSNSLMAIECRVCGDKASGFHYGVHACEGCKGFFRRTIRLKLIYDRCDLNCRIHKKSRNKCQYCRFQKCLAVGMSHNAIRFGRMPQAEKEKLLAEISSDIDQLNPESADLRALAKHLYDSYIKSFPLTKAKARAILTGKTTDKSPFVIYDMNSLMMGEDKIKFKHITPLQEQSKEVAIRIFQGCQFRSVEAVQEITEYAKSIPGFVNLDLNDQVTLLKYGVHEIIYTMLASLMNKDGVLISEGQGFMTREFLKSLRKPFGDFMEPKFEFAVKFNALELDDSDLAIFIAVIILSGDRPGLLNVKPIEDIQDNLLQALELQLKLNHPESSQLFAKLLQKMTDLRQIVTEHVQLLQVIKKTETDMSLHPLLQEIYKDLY

[12] = biological target: T5, Oxysterols receptor LXR-alpha (Homo sapiens) (UniProt Q13133); assay: Activation of GAL4 fused human LXR alpha expressed in HEK293 cells after 24 hrs by luciferase reporter gene assay relative to 22R-HC; assay type: cell-based
T5 sequence (whole entry): T1 sequence (Q13133 whole entry)
Outline: (§4)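 HEK293 cells carrying the Gal4-LXR-α or Gal4-LXR-β chimera plus the pMH100X4-TK-luc and Renilla reporters. Treatment started 6 h post-transfection and ran 24 h. Dual luciferase read-out. Efficacy is given as % of the response to 8 μM 22R-HC, ± SD, from three to five independent experiments.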

Homo sapiens [13] = species on record: Homo sapiens; assay: Agonist activity at LXR in human U937 cells assessed as downregulation of LPS-induced CCL2 mRNA expression at 10 uM after 6 hrs by qPCR analysis; assay type: cell-based
Outline: (§5)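 PMA-differentiated U937 cells (10 ng/ml PMA, 72 h) were given LPS 100 ng/ml together with compound (10 μM) for 6 h. CCL2 and TNFα mRNA were measured by qPCR after TRIZOL RNA extraction and reverse transcription. Three biological samples per group, mean ± SD.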

Homo sapiens [14] = species on record: Homo sapiens; assay: Agonist activity at LXR in human U937 cells assessed as downregulation of LPS-induced TNFalpha mRNA expression at 10 uM after 6 hrs by qPCR analysis; assay type: cell-based; outline: as §5
[15] = biological target: T6, Nuclear receptor subfamily 1 group I member 2 (Homo sapiens, UniProt O75469); assay: Activation of GAL4 fused human PXR expressed in HEK293 cells at 10 uM by luciferase reporter gene assay; details: hek293, 10 µM
T6 sequence (O75469 whole entry): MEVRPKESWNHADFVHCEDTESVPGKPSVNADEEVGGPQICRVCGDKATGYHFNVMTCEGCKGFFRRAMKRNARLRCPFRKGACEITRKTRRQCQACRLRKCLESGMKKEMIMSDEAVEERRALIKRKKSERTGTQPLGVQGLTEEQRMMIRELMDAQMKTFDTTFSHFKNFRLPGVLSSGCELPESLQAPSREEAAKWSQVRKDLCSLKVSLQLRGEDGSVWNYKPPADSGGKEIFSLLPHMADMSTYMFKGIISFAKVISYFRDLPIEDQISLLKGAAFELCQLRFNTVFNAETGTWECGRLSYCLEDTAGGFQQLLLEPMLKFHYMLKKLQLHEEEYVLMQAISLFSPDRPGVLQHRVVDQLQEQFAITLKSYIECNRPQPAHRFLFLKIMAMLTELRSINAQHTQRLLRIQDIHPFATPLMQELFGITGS

[16] = biological target: T7, Oxysterols receptor LXR-beta (Homo sapiens) (UniProt P55055); assay: Activation of GAL4 fused human LXR beta expressed in HEK293 cells after 24 hrs by luciferase reporter gene assay relative to 22R-HC; assay type: cell-based; outline: as §4
T7 sequence (whole entry): T2 sequence (P55055 whole entry)

Row | Structure (SMILES) | EC50 [1] | EC50 [2] | Activity [3] | Activity [4] | Activity [5] | Activity [6] | Activity [7] | Activity [8] | Activity (Homo sapiens [9]) | Activity [10] | Activity (HEK293) | Activity [11] | Efficacy [12] | Activity (Homo sapiens [13]) | Activity (Homo sapiens [14]) | Activity [15] | Efficacy [16]
1 | CC[C@H](C[C@H](O)[C@@H](C)[C@H]1CC[C@H]2[C@@H]3CC=C4C[C@@H](O)CC[C@]4(C)[C@H]3CC[C@]12C)C(C)C | Not Active | Not Active | Not Active | Not Active | Not Active | Not Active | Not Active | Not Active | – | – | – | – | – | – | – | – | –
2 | CC[C@@H](C(C)C)[C@@H](O)C[C@@H](C)[C@H]1CC[C@H]2[C@@H]3CC=C4C[C@@H](O)CC[C@]4(C)[C@H]3CC[C@]12C | Not Active | Not Active | Not Active | Not Active | Not Active | Not Active | Not Active | Not Active | Active | – | – | – | – | – | – | – | –
3 | CC[C@H](C[C@@H](O)[C@@H](C)[C@H]1CC[C@H]2[C@@H]3CC=C4C[C@@H](O)CC[C@]4(C)[C@H]3CC[C@]12C)C(C)C | – | – | Not Active | Not Active | Not Active | Not Active | Not Active | Not Active | Active | Active | inactive | inactive | – | – | – | – | –
4 | CC(C)[C@@H](C)C[C@@H](O)[C@@H](C)[C@H]1CC[C@H]2C3=CC=C4C[C@@H](O)CC[C@]4(C)[C@H]3CC[C@]12C | Not Active | Not Active | Not Active | Not Active | Not Active | Not Active | Not Active | Not Active | Active | – | – | – | – | – | – | – | –
5 | CC(C)[C@@H](C)[C@@H](O)C[C@@H](C)[C@H]1CC[C@H]2C3=CC=C4C[C@@H](O)CC[C@]4(C)[C@H]3CC[C@]12C | – | Not Active | Not Active | Not Active | Not Active | Not Active | Not Active | Not Active | Active | – | inactive | inactive | 159% | Active | Active | Active | –
6 | CC(C)[C@@H](C)C[C@H](O)[C@@H](C)[C@H]1CC[C@H]2C3=CC=C4C[C@@H](O)CC[C@]4(C)[C@H]3CC[C@]12C | – | – | Not Active | Not Active | Not Active | Not Active | Not Active | Not Active | Active | – | inactive | inactive | – | Active | – | Active | –
7 | CC(C)[C@@H](C)[C@H]1O[C@@H]1[C@@H](C)[C@H]1CC[C@H]2C3=CC=C4C[C@@H](O)CC[C@]4(C)[C@H]3CC[C@]12C | – | – | Not Active | Not Active | Not Active | Not Active | Not Active | Not Active | – | – | inactive | inactive | 93.2% | – | – | Active | 30.4%
